Measured values from paper PMC2213236 (The Journal of Experimental Medicine, 2005).
Each block holds one substance with its values, some of them ahead of it.

What was measured:
[1] = system: human CD4^+ T cell clones to proinsulin; assay type: cell-based; details: for stimulation of clones by insulin and proinsulin: titrated from 1 μM to 0.1 nM, mean of triplicates ± SEM
Procedure, shortened: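 Clones were cultured in triplicate in IMDM with 5% pooled human serum and irradiated APCs (autologous or HLA-matched PBMCs at 20 Gy, or EBV B-cell lines at 50 Gy). Insulin or proinsulin was used at 10 μg/ml, with anti-HLA DR mAb at 5 μg/ml where indicated. RP-HPLC fractions were tested at 1/400. After 2 d, 3H-thymidine (0.5 μCi/well, 18 h) was added; β-scintillation; mean ± SEM of triplicates.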

[2] = system: proinsulin-specific CD4^+ T cell clones from two healthy HLA DR4^+ donors; assay: Proliferation of proinsulin-specific CD4+ T cell clones from healthy donors; assay type: cell-based, human; details: 13 clones from two healthy HLA DR4^+ donors (6 and 7 clones); unpublished data
human T cells = details: first 14 amino acids of the A-chain of bovine insulin; cited from earlier work
murine T cells = details: first 14 amino acids of the A-chain of bovine insulin; cited from earlier work
HLA DRB1*0404 = assay: HLA DR binding; set-up: species or system human; details: compared with the serine-substituted homologue
[3] = Formation and reduction of the vicinal disulfide bond; assay type: physicochemical; details: MS, unpublished data

Substance: KRGIVDQCCTSICSL
- potency relative to the human homologue (fold less potent) ([1]; mouse vs human insulin A1-13, 50—0.05 μM peptide): ~10 -fold less potent

Substance: KRGIVEQCCTSICSL [KR-A1-13]
- clones proliferating in response to peptide [2]: none

Substance: S-6: serine substituted for the cysteine at A6
- proliferation of T cell clones to RP-HPLC fractions ([1]; S-6 peptide in similar experiments, unpublished data): No fractions stimulated proliferation

Substance: insulin: clinical grade recombinant insulin
- HLA DR dependence of the response to insulin ([1]; clinical grade recombinant insulin 10 μg/ml, anti-HLA DR mAb 5 μg/ml): HLA DR dependent
- stimulation of clones by insulin and proinsulin [1]: stimulated the clones equally

Substance: GIVEQCCASVCSLY
- recognition by T cells after immunization (human T cells): recognized
- recognition by T cells after immunization (murine T cells): recognized

- effect of the vicinal disulfide bond on binding to HLA DR4 (HLA DRB1*0404): did not alter binding to HLA DR4
- effect of dithiothreitol on the vicinal disulfide bond ([3]; dithiothreitol treatment, mass increased by 2 Dltons): reduced the vicinal disulfide bond
Substance: KRGIVEQC-CTSISSL (disulfide)

Substance: S-11: analogue peptide with serine substituted for cysteine at position A11 (KRGIVEQSSTSISSL)
- effect of TCEP reduction on ability to stimulate the clones ([1]; S-11 peptide (1 μM) treated with the disulfide-reducing agent TCEP): abolished the ability of S-11 to stimulate the clones
- formation of the vicinal disulfide bond ([3]; S-11 peptide in culture medium): within minutes

Substance: proinsulin: Recombinant human proinsulin produced in-house, shown to be folded correctly and free of endotoxin
- stimulation of clones by insulin and proinsulin [1]: stimulated the clones equally
